Test results: article PMC11568772 (Drug Design, Development and Therapy, 2024)

Key:
[1] = system: breast cancer (MCF-7) cell line; assay: MTT cytotoxicity, MCF-7; type: cell-based; conditions: Homo sapiens, MCF7, 24 h, read-out: IC50 MCF-7
How it was run: (§1)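 Cells were grown in medium with 10% FBS, penicillin/streptomycin, 37°C, 5% CO2, then seeded at 1.0×10^4 cells/well and held 48 h. Test compound was added at 1.56, 3.125, 6.25, 12.5, 25, 50 and 100, for 24 h. MTT (5 mg/mL stock) was added for 4 h, formazan dissolved in DMSO and A570 read. Viability was taken relative to untreated wells. IC50 came from a Boltzmann sigmoidal fit, in triplicate, mean ± SD.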

[2] = system: HCT-116, HePG-2, HeLa and MCF-7 cells; assay: MTT cytotoxicity summarised over the 4 cancer cell lines; type: cell-based; conditions: Homo sapiens, read-out: IC50 range of one compound over the cancer cell lines
How it was run: as §1

[3] = system: human cervical (Hela) carcinoma cell line; assay: MTT cytotoxicity, Hela; type: cell-based; conditions: 24 h, read-out: IC50 Hela
How it was run: as §1

[4] = system: colorectal (HCT116) carcinoma cell line; assay: MTT cytotoxicity, HCT-116; type: cell-based; conditions: Homo sapiens, HCT-116, 24 h, read-out: IC50 HCT-116
[5] = system: WI-38 normal fibroblast cells; assay: MTT cytotoxicity towards normal human cells WI-38; type: cell-based; conditions: WI-38, 24 h, read-out: IC50 WI-38
[6] = system: hepatocellular (HePG2) carcinoma cell line; assay: MTT cytotoxicity, HePG-2; type: cell-based; conditions: Homo sapiens, HepG2, 24 h, read-out: IC50 HePG-2
VEGFR-2 enzyme = VEGFR-2 enzyme (Homo sapiens, UniProt P35968); assay: VEGFR-2 kinase inhibitory assay; type: biochemical; conditions: for inhibition at 0.01 µM: read-out: % Inhibition 0.01 μM, VEGFR-2 enzyme, 0.01 μM; for inhibition at 0.1 µM: read-out: % Inhibition 0.1 μM, VEGFR-2 enzyme, 0.1 μM; for inhibition at 1 µM: read-out: % Inhibition 1 μM, VEGFR-2 enzyme, 1 μM; for inhibition at 10 µM: read-out: % Inhibition 10 μM, VEGFR-2 enzyme, 10 μM; for inhibition at 100 µM: read-out: % Inhibition 100 μM, VEGFR-2 enzyme, 100 μM
VEGFR-2 = conditions: read-out: IC50 VEGFR-2; reference medicine pazopanib; cited from earlier work
MCF-7 cells [7] = assay: Annexin V-FITC/PI apoptosis assay; type: cell-based, human; conditions: MCF-7, 24 hours of incubation
How it was run: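 MCF-7 cells were treated with test compound for 24 h, with DMSO as control. 1–5×10^5 cells were pelleted by centrifugation and resuspended in binding buffer. They were stained with Annexin V-FITC and PI for 5 min at room temperature in the dark, then analysed by flow cytometry. Quadrants: Q1 necrotic, Q2 late apoptotic, Q3 live, Q4 early apoptotic.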

MCF-7 cells [8] = assay: Cell cycle analysis by PI staining and flow cytometry; type: cell-based, human; conditions: MCF-7, 24 h at IC50 of the compound
[9] = system: prostate cancer PC3 cell line; conditions: read-out: IC50 PC3 cell line; cited from earlier work
[10] = system: VEGF-induced proliferation; conditions: read-out: IC50 VEGF-induced proliferation; cited from earlier work

VEGFR-2 enzyme, sequence (P35968 20-1356): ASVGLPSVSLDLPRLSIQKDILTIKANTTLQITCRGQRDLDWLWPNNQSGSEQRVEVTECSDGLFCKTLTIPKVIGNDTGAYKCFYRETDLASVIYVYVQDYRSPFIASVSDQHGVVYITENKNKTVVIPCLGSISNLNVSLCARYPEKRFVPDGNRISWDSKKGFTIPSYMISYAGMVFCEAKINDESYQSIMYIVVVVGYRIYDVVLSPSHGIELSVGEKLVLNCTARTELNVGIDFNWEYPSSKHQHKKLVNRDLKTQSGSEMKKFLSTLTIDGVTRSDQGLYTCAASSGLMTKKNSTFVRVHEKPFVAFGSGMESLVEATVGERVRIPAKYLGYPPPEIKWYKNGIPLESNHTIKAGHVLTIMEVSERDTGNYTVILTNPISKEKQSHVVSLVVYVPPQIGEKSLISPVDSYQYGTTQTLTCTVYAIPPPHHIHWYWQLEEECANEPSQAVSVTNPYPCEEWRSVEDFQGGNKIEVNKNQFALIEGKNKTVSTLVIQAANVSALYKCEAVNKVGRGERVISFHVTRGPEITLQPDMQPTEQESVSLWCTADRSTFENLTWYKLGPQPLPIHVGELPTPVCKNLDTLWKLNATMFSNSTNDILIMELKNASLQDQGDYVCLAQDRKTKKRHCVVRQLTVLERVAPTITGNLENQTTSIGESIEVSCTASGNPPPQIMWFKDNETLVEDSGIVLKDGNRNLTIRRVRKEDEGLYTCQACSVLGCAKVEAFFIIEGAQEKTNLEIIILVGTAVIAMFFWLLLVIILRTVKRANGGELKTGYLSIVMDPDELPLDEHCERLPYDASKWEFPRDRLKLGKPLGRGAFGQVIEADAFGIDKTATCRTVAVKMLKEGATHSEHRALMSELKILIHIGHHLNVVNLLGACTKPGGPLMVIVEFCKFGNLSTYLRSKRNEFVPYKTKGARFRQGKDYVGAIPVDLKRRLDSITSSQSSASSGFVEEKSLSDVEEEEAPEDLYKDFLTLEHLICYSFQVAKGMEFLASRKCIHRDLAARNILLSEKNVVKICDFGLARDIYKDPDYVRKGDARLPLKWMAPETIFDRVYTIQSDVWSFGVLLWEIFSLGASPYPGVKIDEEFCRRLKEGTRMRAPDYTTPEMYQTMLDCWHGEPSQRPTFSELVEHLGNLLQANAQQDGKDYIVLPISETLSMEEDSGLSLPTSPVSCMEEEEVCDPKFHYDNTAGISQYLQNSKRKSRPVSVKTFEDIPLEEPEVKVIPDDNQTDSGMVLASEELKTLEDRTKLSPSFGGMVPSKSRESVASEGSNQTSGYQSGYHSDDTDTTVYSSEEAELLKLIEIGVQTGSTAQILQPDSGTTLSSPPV

Structure (SMILES) | IC50 [1] [µM] | IC50 [2] [µM] | IC50 [3] [µM] | IC50 [4] [µM] | IC50 [5] [µM] | IC50 [6] [µM] | further results
O=C(NCCSc1nc2cc(Cl)ccc2c(=O)n1-c1ccccc1)Nc1ccc(Cl)cc1 [Compound 5k, 1-(2-((7-Chloro-4-Oxo-3-Phenyl-3,4-Dihydroquinazolin-2-Yl)thio)ethyl)-3-(4-Chlorophenyl)urea] | 32.9 ± 2.3 | 23.4 to 40.9 | 38 ± 2.5 | 23.4 ± 2.1 | > 100 | 40.9 ± 2.6 | –
O=C(NCCSc1nc2ccccc2c(=O)n1-c1ccccc1)Nc1ccc(C(F)(F)F)cc1 [Compound 5d, 1-(2-((4-Oxo-3-Phenyl-3,4-Dihydroquinazolin-2-Yl)thio)ethyl)-3-(4-(Trifluoromethyl)phenyl)urea] | 4.81 ± 0.2 | 2.39 to 8.94 | 8.94 ± 0.7 | 6.09 ± 2.2 | 36.3 ± 2.4 | 2.39 ± 0.1 | IC50 (VEGFR-2 enzyme): 0.274 µM; inhibition at 0.01 µM (VEGFR-2 enzyme): 25.5%; inhibition at 0.1 µM (VEGFR-2 enzyme): 38.9%; inhibition at 1 µM (VEGFR-2 enzyme): 60.4%; inhibition at 10 µM (VEGFR-2 enzyme): 83.5%; inhibition at 100 µM (VEGFR-2 enzyme): 91%
O=C(NCCSc1nc2cc(Cl)ccc2c(=O)n1-c1ccccc1)NCc1ccccc1 [Compound 5n, 1-Benzyl-3-(2-((7-Chloro-4-Oxo-3-Phenyl-3,4-Dihydroquinazolin-2-Yl)thio)ethyl)urea] | 48.7 ± 3 | – | 61.5 ± 3.7 | 44.2 ± 2.8 | 73.6 ± 3.9 | 52.4 ± 3.4 | –
O=C(NCCSc1nc2cc(Cl)ccc2c(=O)n1-c1ccccc1)NCCc1ccc(Cl)cc1 [Compound 5r, 1-(2-((7-Chloro-4-Oxo-3-Phenyl-3,4-Dihydroquinazolin-2-Yl)thio)ethyl)-3-(4-Chlorophenethyl)urea] | 10.7 ± 0.9 | 10.7 to 22.4 | 22.4 ± 1.7 | 13.2 ± 1.1 | 74.2 ± 4.1 | 17.7 ± 1.4 | –
O=C(NCCSc1nc2cc(Cl)ccc2c(=O)n1-c1ccccc1)NCCc1ccccc1 [Compound 5q, 1-(2-((7-Chloro-4-Oxo-3-Phenyl-3,4-Dihydroquinazolin-2-Yl)thio)ethyl)-3-Phenethylurea] | 24.6 ± 2 | – | 45.2 ± 2.7 | 32.5 ± 2.5 | 53 ± 3.1 | 41.6 ± 2.8 | –
O=C(NCCSc1nc2ccccc2c(=O)n1-c1ccccc1)NCCc1ccc(Cl)cc1 [Compound 5i, 1-(4-Chlorophenethyl)-3-(2-((4-Oxo-3-Phenyl-3,4-Dihydroquinazolin-2-Yl)thio)ethyl)urea] | 43.1 ± 2.8 | 39.1 to 58.3 | 58.3 ± 3.3 | 39.1 ± 2.7 | > 100 | 49.8 ± 3.2 | –
COc1ccc(NC(=O)NCCSc2nc3cc(Cl)ccc3c(=O)n2-c2ccccc2)cc1 [Compound 5j, 1-(2-((7-Chloro-4-Oxo-3-Phenyl-3,4-Dihydroquinazolin-2-Yl)thio)ethyl)-3-(4-Methoxyphenyl)urea] | 16 ± 1.3 | 9.51 to 16 | 19.1 ± 1.4 | 9.51 ± 0.9 | 38.5 ± 2.5 | 12.3 ± 1 | –
O=C(NCCSc1nc2ccccc2c(=O)n1-c1ccccc1)NCCc1ccccc1 [Compound 5h, 1-(2-((4-Oxo-3-Phenyl-3,4-Dihydroquinazolin-2-Yl)thio)ethyl)-3-Phenethylurea] | 13.9 ± 1.1 | – | 11.6 ± 0.9 | 5.89 ± 0.3 | 41.1 ± 2.6 | 6.74 ± 0.5 | IC50 (VEGFR-2 enzyme): 0.215 µM; % Inhibition 1 μM (VEGFR-2 enzyme; VEGFR-2 enzyme, 1 μM): 65.78%; % Inhibition 100 μM (VEGFR-2 enzyme; VEGFR-2 enzyme, 100 μM): 93.07%; inhibition at 0.01 µM (VEGFR-2 enzyme): 25.3%; inhibition at 0.1 µM (VEGFR-2 enzyme): 40.1%; inhibition at 10 µM (VEGFR-2 enzyme): 86.1%
COc1ccc(CNC(=O)NCCSc2nc3ccccc3c(=O)n2-c2ccccc2)cc1 [Compound 5f, 1-(4-Methoxybenzyl)-3-(2-((4-Oxo-3-Phenyl-3,4-Dihydroquinazolin-2-Yl)thio)ethyl)urea] | 18.7 ± 1.5 | 14.8 to 34.2 | 31.5 ± 2.3 | 14.8 ± 1.3 | 91.4 ± 5.1 | 34.2 ± 2.4 | –
COc1ccc(NC(=O)NCCSc2nc3ccccc3c(=O)n2-c2ccccc2)cc1 [Compound 5a, 1-(4-Methoxyphenyl)-3-(2-((4-Oxo-3-Phenyl-3,4-Dihydroquinazolin-2-Yl)thio)ethyl)urea] | 79.5 ± 3.9 | 62.7 to 83.4 | 83.4 ± 4.4 | 62.7 ± 3.6 | 29.4 ± 2.1 | 81.3 ± 4.3 | –
O=C(NCCSc1nc2cc(Cl)ccc2c(=O)n1-c1ccccc1)NCc1ccc(Cl)cc1 [Compound 5p, 1-(2-((7-Chloro-4-Oxo-3-Phenyl-3,4-Dihydroquinazolin-2-Yl)thio)ethyl)-3-(4-Chlorobenzyl)urea] | 7.99 ± 0.5 | 7.99 to 14.3 | 14.3 ± 1.2 | 8.32 ± 0.7 | 56.9 ± 3.3 | 9.72 ± 0.7 | necrosis (Q1) (MCF-7 cells [7]): 4.23%; late apoptosis (Q2) (MCF-7 cells [7]; control 0.27%): 12.51%; early apoptosis (Q4) (MCF-7 cells [7]; control 0.61%): 26.11%; total apoptosis (MCF-7 cells [7]; control 2.29%): 42.85%; Cell Cycle Distribution (%) G2-M (MCF-7 cells [8]; DMSO control 16.75): 7.82%; Cell Cycle Distribution (%) S (MCF-7 cells [8]; DMSO control 29.16): 35.02%; Cell Cycle Distribution (%) G0-G1 (MCF-7 cells [8]; DMSO control 54.09): 57.16%; IC50 (VEGFR-2 enzyme): 0.117 µM; inhibition at 0.01 µM (VEGFR-2 enzyme): 31.4%; inhibition at 0.1 µM (VEGFR-2 enzyme): 44.4%; inhibition at 1 µM (VEGFR-2 enzyme): 70.5%; inhibition at 10 µM (VEGFR-2 enzyme): 88.3%; inhibition at 100 µM (VEGFR-2 enzyme): 93.5%
O=C(NCCSc1nc2ccccc2c(=O)n1-c1ccccc1)Nc1ccc(Br)cc1 [Compound 5c, 1-(4-Bromophenyl)-3-(2-((4-Oxo-3-Phenyl-3,4-Dihydroquinazolin-2-Yl)thio)ethyl)urea] | 55.1 ± 3.2 | 48.2 to 67.7 | 67.7 ± 3.9 | 48.2 ± 3 | > 100 | 57.8 ± 3.6 | –
O=C(NCCSc1nc2cc(Cl)ccc2c(=O)n1-c1ccccc1)Nc1ccc(C(F)(F)F)cc1 [Compound 5m, 1-(2-((7-Chloro-4-Oxo-3-Phenyl-3,4-Dihydroquinazolin-2-Yl)thio)ethyl)-3-(4-(Trifluoromethyl)phenyl)urea] | 21.4 ± 1.8 | 18.1 to 30.7 | 27.9 ± 2.1 | 18.1 ± 1.5 | 76.3 ± 4.3 | 30.7 ± 2.2 | –
CNC(=O)c1cc(Oc2ccc(NC(=O)Nc3ccc(Cl)c(C(F)(F)F)c3)cc2)ccn1 [SOR, Sorafenib, reference compound] | 4.17 ± 0.2 | – | – | – | – | – | IC50 [9]: 17.3 µM
COc1ccc(CNC(=O)NCCSc2nc3cc(Cl)ccc3c(=O)n2-c2ccccc2)cc1 [Compound 5o, 1-(2-((7-Chloro-4-Oxo-3-Phenyl-3,4-Dihydroquinazolin-2-Yl)thio)ethyl)-3-(4-Methoxybenzyl)urea] | 86.5 ± 4.2 | 69.3 to 90.2 | 90.2 ± 4.8 | 69.3 ± 3.9 | 35.9 ± 2.3 | 84.3 ± 4.6 | –
COc1cc2c(Oc3ccc4[nH]c(C)cc4c3F)ncnc2cc1OCCCN1CCCC1 [Cediranib] | – | – | – | – | – | – | IC50 [10]: < 0.001 µM
O=C(NCCSc1nc2ccccc2c(=O)n1-c1ccccc1)Nc1ccc(Cl)cc1 [Compound 5b, 1-(4-Chlorophenyl)-3-(2-((4-Oxo-3-Phenyl-3,4-Dihydroquinazolin-2-Yl)thio)ethyl)urea] | 92.2 ± 4.7 | 77.3 to 100 | > 100 | 77.3 ± 4.2 | 64.3 ± 3.7 | 88.5 ± 4.8 | –
O=C(NCCSc1nc2ccccc2c(=O)n1-c1ccccc1)NCc1ccc(Cl)cc1 [Compound 5g, 1-(4-Chlorobenzyl)-3-(2-((4-Oxo-3-Phenyl-3,4-Dihydroquinazolin-2-Yl)thio)ethyl)urea] | 39.6 ± 2.6 | 35.3 to 53.7 | 53.7 ± 3.1 | 35.3 ± 2.6 | 86 ± 4.8 | 47.2 ± 3.1 | –
O=C(NCCSc1nc2cc(Cl)ccc2c(=O)n1-c1ccccc1)Nc1ccc(Br)cc1 [Compound 5l, 1-(4-Bromophenyl)-3-(2-((7-Chloro-4-Oxo-3-Phenyl-3,4-Dihydroquinazolin-2-Yl)thio)ethyl)urea] | 37.2 ± 2.5 | 28.6 to 49.4 | 49.4 ± 2.9 | 28.6 ± 2.3 | > 100 | 44.7 ± 2.9 | –
O=C(NCCSc1nc2ccccc2c(=O)n1-c1ccccc1)NCc1ccccc1 [Compound 5e, 1-Benzyl-3-(2-((4-Oxo-3-Phenyl-3,4-Dihydroquinazolin-2-Yl)thio)ethyl)urea] | 72.8 ± 3.6 | – | 75.3 ± 4.2 | 54.9 ± 3.3 | > 100 | 65.7 ± 3.8 | –
